Experimental data published in ChEMBL document CHEMBL2021842, “COMPARE analysis of the toxicity of an iminoquinone derivative of the imidazo[5,4-f]benzimidazoles with NAD(P)H:quinone oxidoreductase 1 (NQO1) activity and computational docking of quinones as NQO1 substrates” (Bioorg Med Chem, 2012).

What was measured:
Type in all cases: functional
HT-29 = assay: Growth inhibition of human HT-29 cells
Method in brief: (§1)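 NCI DTP 60-cell-line screen, second stage: five-dose testing across the human tumour panel. GI₅₀ taken as the concentration needed to inhibit cell growth by 50% in each cell line.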

MOLT-4 = assay: Growth inhibition of human MOLT4 cells
Method in brief: (§2)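 Part of the NCI DTP 60-cell-line panel. After the single-dose stage, cells were tested at five doses. Read-out is the GI50, the concentration giving 50% inhibition of cell growth, derived for each cell line.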

UACC-257 = assay: Growth inhibition of human UACC257 cells
Method in brief: (§3)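 This is the second, five-dose stage of the NCI DTP 60-cell-line screen. GI50 is the concentration that inhibits cell growth by 50%, derived for each cell line.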

SF-295 = assay: Growth inhibition of human SF295 cells; method in brief: as §2
PC-3 = assay: Growth inhibition of human PC3 cells; method in brief: as §2
LOX IMVI = assay: Growth inhibition of human LOXIMVI cells; method in brief: as §1
[1] = Growth inhibition of human Hs 578T cells; method in brief: as §1
UO-31 = assay: Growth inhibition of human UO31 cells; method in brief: as §3
NCI-H322M = assay: Growth inhibition of human NCI-H322M cells; method in brief: as §2
HCC 2998 = assay: Growth inhibition of human HCC2998 cells; method in brief: as §1
BT-549 [2] = assay: Growth inhibition of human BT549 cells; method in brief: as §1
RXF 393 = assay: Growth inhibition of human RXF393 cells; method in brief: as §2
SNB-75 = assay: Growth inhibition of human SNB75 cells; method in brief: as §3
TK-10 = assay: Growth inhibition of human TK10 cells; method in brief: as §3
ACHN = assay: Growth inhibition of human ACHN cells; method in brief: as §1
SF-539 = assay: Growth inhibition of human SF539 cells; method in brief: as §2
SR = assay: Growth inhibition of human SR cells; method in brief: as §3
SK-OV-3 = assay: Growth inhibition of human SKOV3 cells; method in brief: as §2
A498 = assay: Growth inhibition of human A498 cells; method in brief: as §1
CCRF-CEM = assay: Growth inhibition of human CCRF-CEM cells; method in brief: as §1
SF-268 = assay: Growth inhibition of human SF268 cells; method in brief: as §2
OVCAR-4 = assay: Growth inhibition of human OVCAR4 cells; method in brief: as §2
U-251 = assay: Growth inhibition of human U251 cells; method in brief: as §3
KM12 = assay: Growth inhibition of human KM12 cells; method in brief: as §1
UACC-62 = assay: Growth inhibition of human UACC62 cells; method in brief: as §3
EKVX = assay: Growth inhibition of human EKVX cells; method in brief: as §1
[3] = Growth inhibition of human RPMI8266 cells; method in brief: as §2
SK-MEL-28 = assay: Growth inhibition of human SK-MEL-28 cells; method in brief: as §2
M14 = assay: Growth inhibition of human M14 cells; method in brief: as §1
BT-549 [4] = assay: Growth inhibition of human BT549 cells assessed as cell growth at 10 uM relative to untreated control; settings: read-out: Activity
Method in brief: (§4)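 NCI DTP 60-cell-line screen, first stage: a single 10 µM dose of compound given to the human tumour panel. Result reported as percent growth relative to control, on a mean growth graph.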

NCI-H226 = assay: Growth inhibition of human NCI-H226 cells; method in brief: as §2
Malme-3M = assay: Growth inhibition of human MALME-3M cells assessed as cell growth at 10 uM relative to untreated control; settings: read-out: Activity; method in brief: as §4

## N=C1c2nc3n(c2C(=O)c2nc4n(c21)CCCC4)CCCC3
HT-29
  GI50: 2.75 µM
MOLT-4
  GI50: 38.9 µM
UACC-257
  GI50: 1.95 µM
SF-295
  GI50: 1.74 µM
PC-3
  GI50: 100 µM
LOX IMVI
  GI50: 0.562 µM
[1]
  GI50: 2.19 µM
UO-31
  GI50: 2.34 µM
NCI-H322M
  GI50: 1.7 µM
HCC 2998
  GI50: 4.79 µM
BT-549 [2]
  GI50: 2.04 µM
RXF 393
  GI50: 16.6 µM
SNB-75
  GI50: 2.19 µM
TK-10
  GI50: 70.8 µM
ACHN
  GI50: 30.9 µM
SF-539
  GI50: 2.57 µM
SR
  GI50: 8.51 µM
SK-OV-3
  GI50: 33.1 µM
A498
  GI50: 6.03 µM
CCRF-CEM
  GI50: 49 µM
SF-268
  GI50: 8.51 µM
OVCAR-4
  GI50: 34.7 µM
U-251
  GI50: 10 µM
KM12
  GI50: 13.2 µM
UACC-62
  GI50: 1.74 µM
EKVX
  GI50: 25.1 µM
[3]
  GI50: 25.7 µM
SK-MEL-28
  GI50: 2.09 µM
M14
  GI50: 1.78 µM
BT-549 [4]
  growth at 10 µM: -37.2%
NCI-H226
  GI50: 1.74 µM

## O=C1c2nc3n(c2C(=O)c2nc4n(c21)CCCC4)CCCC3
Malme-3M
  growth at 10 µM: 79.6%
